From PubChem
Sampled rows, rich in hits. Any-hit rate of the full collection: about 3%.
HTR1E agonist – activates the human 5-HT1E serotonin receptor | CHO 5-HT1E Ga15 NFAT-bla reporter, FRET; 0% DMSO wells, 100% control agonist wells | AID 574 | P28566 | activation, % at 6 µM | 65,000 compounds, 0.69% hits;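 active = activation above a set limit, the screen-wide mean activation plus 3 SD, cut at about 8.5% in these data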;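 note: 100% = positive control agonist at 1 µM giving full maximal response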
Target sequence (P28566 whole entry, looked up): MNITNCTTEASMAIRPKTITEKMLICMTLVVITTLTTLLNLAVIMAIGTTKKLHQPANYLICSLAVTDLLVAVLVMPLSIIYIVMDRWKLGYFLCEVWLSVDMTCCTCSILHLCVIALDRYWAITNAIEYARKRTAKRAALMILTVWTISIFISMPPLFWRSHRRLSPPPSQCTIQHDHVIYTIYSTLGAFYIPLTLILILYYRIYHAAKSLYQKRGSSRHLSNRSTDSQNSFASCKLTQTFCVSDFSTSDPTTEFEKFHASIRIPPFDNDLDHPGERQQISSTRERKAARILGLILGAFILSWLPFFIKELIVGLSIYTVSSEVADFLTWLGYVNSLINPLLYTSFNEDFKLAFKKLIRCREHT
5HT1a antag – antagonists of human 5-HT1a serotonin receptor | P08908 | CHO 5-HT1a Ga15 NFAT-bla reporter, antagonist mode | inhibition, % at 10 µM | 62,000 compounds, 0.68% hits | AID 612;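 active = inhibition above the mean of all tested compounds plus 3 SD, cut at about 43% in these data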;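 note: receptor stimulated by 5-CT agonist at 100 nM near EC80; beta-lactamase reporter measured by ratiometric fluorescence of a cleavable substrate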
S1P3 ag – activates the human S1P3 receptor | activation, % at 4.5 µM | 60,000 compounds, 0.1% hits | AID 373 | S1P3 NFAT-BLA reporter cells, agonism, FRET ratio; relative to 1 µM S1P, basal subtracted;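 active = activation above the screen-wide mean plus 3 SD, cut at about 4.5% in these data, passing the limit was not always enough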
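material = human S1P3 NFAT-BLA reporter CHO cells | schedule = 4 h compound at 37 °C, 2 h substrate at RT | measured by = fluorescent BLA substrate, ex 405 nm, em 460/535 nm ratio | controls = 1 µM S1P reference | replication = primary once, confirmation triplicate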
S1P1 ag-PAM – S1P1 (human) agonism or agonism potentiation; S1P1 CRE-bla cells, forskolin, beta-lactamase FRET, potentiator mode; S1P1 agonist co-added at EC20, 2 nM; 100% = saturating reference agonist, 0% = basal; 56,000 compounds, 0.57% hits; activation, % at 9.5 µM; P21453;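 active = activation above a cutoff set at the mean activation of all tested compounds plus 3 SD, cut at about 54% in these data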;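 note: forskolin at 4 µM as EC80 and the EC20 agonist is SEW2871; 100% = SEW2871 at its EC100 plus forskolin at EC80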
HTR1A agonist – agonists of human 5-HT1a serotonin receptor; 65,000 compounds, 0.56% hits; CHO 5-HT1a Ga15 NFAT-bla reporter, FRET ratio; 0% basal, 100% maximal reference agonist; activation, % at 10 µM; AID 567;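 active = activation above the screen-wide mean activation plus 3 SD, cut at about 19% in these data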;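 note: 0% = DMSO wells and 100% = 5-CT at EC100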
5HT1E antag – 5-HT1E (human) receptor antagonism | P28566 | 65,000 compounds, 0.99% hits | AID 571 | inhibition, % at 6 µM | CHO 5-HT1E Ga15 NFAT-bla reporter, FRET, antagonist;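 active = inhibition above a set limit, the mean inhibition across every tested compound plus 3 SD, cut at about 29% in these data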;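 note: signal is the 460 over 535 nm emission ratio of beta-lactamase substrate; 0% = agonist plus DMSO wells and 100% = wells without agonist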
Active calls of the source: *; · = no result shown.

SMILES	HTR1E agonist	5HT1a antag	S1P3 ag	S1P1 ag-PAM	HTR1A agonist	5HT1E antag
CCN1C(=O)c2ccccc2S(=O)c2ccc(C(=O)N3CCCC3)cc21 (configuration not stated)	-1	4	0	-19	-1	12
CCCn1nc(NC(=O)c2cccs2)c2cc3cc(OC)ccc3nc21	2	-16	1	-4	6	18
COC(=O)c1sccc1NC(=O)c1cc2c(s1)CCCC2	-1	40	-1	22	30*	7
COc1cc(C(=O)Oc2c(CN3CCOCC3)cc(Cl)c3cccnc23)cc(OC)c1OC	2	18	-1	-32	0	38*
O=C(Nc1ccc(N2CCCCC2)c(Cl)c1)c1ncn[nH]1	1	-60	0	127*	-5	-5
Cc1cc(=O)oc(C)c1C(=O)NCCCN1CCN(c2ccccc2F)CC1	28*	77*	·	·	1	24
O=S(=O)(NCc1ccncc1)c1ccc(Br)s1	0	11	-1	110*	0	9
O=C(NCC1CCCO1)C1C2C=CC3(CN(Cc4cccs4)C(=O)C13)O2 (configuration not stated)	29*	7	-1	-11	-1	2
COc1ccc(C(=O)c2no[n+]([O-])c2C(=O)c2ccc(OC)cc2)cc1	0	-2	0	-7	1	-4
CCn1ncc(C2=NOC(C(=O)NCc3ccccc3)C2)c1C (configuration not stated)	-2	10	-1	-9	-5	37*
COCCn1c(C)cc(C(=O)CSc2nc3ccccc3o2)c1C	0	-5	0	66*	1	-1
CN1CCN2c3ccccc3Cc3ccccc3C2C1 (configuration not stated)	86*	·	-1	-12	0	5
Cc1cc(-c2cc(-c3ccc(Cl)cc3)nc(N)c2C#N)co1	7	·	8	-87	41*	-27
CCc1ccc(NC(=O)c2cc(-c3ccco3)on2)cc1	0	9	-1	56*	-3	0
COc1ccc(S(=O)(=O)Nc2cccc(NC(C)=O)c2)cc1	0	1	0	2	1	3
Cc1cc(/C=c2/sc3nc4ccccc4n3c2=O)c(C)n1-c1ccccn1	1	·	-1	101*	8	-10
O=C(c1ccc(F)cc1)C(CN1CCOCC1)c1ccccc1 (configuration not stated)	0	69*	-2	75	0	51*
O=C(NCc1ccncc1)Nc1ccc(F)cc1	1	-10	0	·	3	-1
Cc1c(C(=O)OCC2CCCO2)[nH]c2c1C(=O)CC(c1ccc(N(C)C)cc1)C2 (configuration not stated)	0	-7	0	11	0	-2
CC1=C(C(=O)OC2CCCCC2)C(c2ccc(C)o2)C2=C(CCCC2=O)N1 (configuration not stated)	0	25	-2	14	-2	30*
CC1=CCC2C(=O)N(c3nc(C)cc(C)n3)C(=O)C2C1 (configuration not stated)	0	-1	1	-16	-2	4
Cc1sc2ncnc(Oc3ccc(-n4ccnc4)cc3)c2c1C	0	6	-1	5	298*	4
CC(=O)Nc1ccccc1OCC(=O)c1cc(C)n(Cc2cccs2)c1C	0	47*	-2	110*	-1	5
O=C(C1CCN(Cc2ccc(OCc3ccccc3)cc2)CC1)N1CCCC1	11*	8	-1	-23	-1	-11
COc1cccc(Cn2c(N)c(C#N)c3nc4ccccc4nc32)c1OC	4	-11	2	-54	8	33*
SMILES	HTR1E agonist	5HT1a antag	S1P3 ag	S1P1 ag-PAM	HTR1A agonist	5HT1E antag
COCCn1c(CNc2ccc(F)cc2)nnc1SCC(=O)Nc1ccc(OC)cc1OC	0	-17	·	·	0	-2
COc1ccc2c(c1)CCc1c(C(=O)NC3CCCCC3)noc1-2	-1	-3	-1	94	-1	-12
CC(=O)Nc1ccc(SCC(=O)c2cc(C)n(Cc3cccs3)c2C)cc1	-1	2	0	13	-2	11
N#Cc1c(N)nc(SCc2ccccc2)c(C#N)c1-c1ccco1	1	-16	1	-45	3	18
CCCCN=c1sc(C(=O)OC)cc(=O)n1CCCC	-1	-12	·	·	0	0
COCCN(C(=O)Cc1cccs1)c1nnc(-c2cccnc2)s1	-1	-13	0	24	-2	3
COCCCNC(=O)c1c(N)n(/N=C/c2cccnc2)c2nc3ccccc3nc12	0	·	-2	-16	7	-1
CCC(=O)Nc1c(C#N)c2nc3ccccc3nc2n1C1CCCCC1	3	·	0	-25	10	-5
CCOc1ccc(NC(=O)CCN2CCN(S(=O)(=O)c3cc(Cl)ccc3OC)CC2)cc1	-1	-10	0	-6	-1	9
COc1cc(Cn2c(N)c(C#N)c3nc4ccccc4nc32)cc(OC)c1	6	25	5	-59	21*	14
COc1ccc(-c2nc(-c3ccncc3)no2)cc1OC	1	-2	1	106*	3	5
COC(=O)c1ccc(OCC2c3cc(OC)c(OC)cc3CCN2C(=O)c2ccco2)cc1 (configuration not stated)	0	23	·	·	3	36*
CC(=O)Nc1ccc2c(c1)nc(CCN1CCN(C)CC1)n2C	1	-18	0	-8	0	-7
CCOc1cc(C2/C(=C(/O)c3ccc(OC(C)C)cc3)C(=O)C(=O)N2CCCOC)ccc1O (configuration not stated)	-1	-10	0	-8	-1	-3
CC1(C)CC(=O)C2=C(C1)NC(SCC(=O)Nc1ccccc1)=C(C#N)C2c1ccco1 (configuration not stated)	0	38	-1	14	-2	33*
O=C(NCC1CCCO1)c1ccc(S(=O)(=O)N2CCCCC2)cc1 (configuration not stated)	-1	-2	-1	-21	-2	-12
c1ccc(CN2CCN(c3ncccn3)CC2)nc1	1	-16	-1	-19	1	1
CCn1c2ccccc2c2cc(NC(=O)CCCN3C(=O)CCC3=O)ccc21	0	-11	-1	6	-1	-7
COc1ccc(N2CCN(S(=O)(=O)c3cccs3)CC2)cc1	0	-3	0	·	26*	2
